Source: ChEMBL document CHEMBL4118021, “Studies of TAK1-centered polypharmacology with novel covalent TAK1 inhibitors” (Bioorg Med Chem, 2017)
Each block holds one molecule with its values, some of them ahead of it. The source made the active and inactive calls. The calls are words filed in the database; no cut-off is given here.

Assays:
[1] = target: Membrane-associated progesterone receptor component 1 (Homo sapiens) (UniProt O00264); test: Binding affinity to PGRMC1 in human NCI-H23 cells at 1 uM by mass spectrometry based pull down assay; type: cell-based
Chain of Membrane-associated progesterone receptor component 1 (Homo sapiens) (O00264 whole entry): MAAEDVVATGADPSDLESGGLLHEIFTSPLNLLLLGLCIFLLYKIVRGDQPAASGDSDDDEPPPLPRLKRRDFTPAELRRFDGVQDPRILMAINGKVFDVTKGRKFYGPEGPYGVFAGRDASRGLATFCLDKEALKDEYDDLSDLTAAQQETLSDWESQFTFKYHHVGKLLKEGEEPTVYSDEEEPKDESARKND

[2] = target: T1, Serine/threonine-protein kinase Nek9 (Homo sapiens) (UniProt Q8TD19); test: Binding affinity to NEK9 in human NCI-H358 cells at 1 uM by mass spectrometry based pull down assay; type: cell-based
T1 sequence (whole entry): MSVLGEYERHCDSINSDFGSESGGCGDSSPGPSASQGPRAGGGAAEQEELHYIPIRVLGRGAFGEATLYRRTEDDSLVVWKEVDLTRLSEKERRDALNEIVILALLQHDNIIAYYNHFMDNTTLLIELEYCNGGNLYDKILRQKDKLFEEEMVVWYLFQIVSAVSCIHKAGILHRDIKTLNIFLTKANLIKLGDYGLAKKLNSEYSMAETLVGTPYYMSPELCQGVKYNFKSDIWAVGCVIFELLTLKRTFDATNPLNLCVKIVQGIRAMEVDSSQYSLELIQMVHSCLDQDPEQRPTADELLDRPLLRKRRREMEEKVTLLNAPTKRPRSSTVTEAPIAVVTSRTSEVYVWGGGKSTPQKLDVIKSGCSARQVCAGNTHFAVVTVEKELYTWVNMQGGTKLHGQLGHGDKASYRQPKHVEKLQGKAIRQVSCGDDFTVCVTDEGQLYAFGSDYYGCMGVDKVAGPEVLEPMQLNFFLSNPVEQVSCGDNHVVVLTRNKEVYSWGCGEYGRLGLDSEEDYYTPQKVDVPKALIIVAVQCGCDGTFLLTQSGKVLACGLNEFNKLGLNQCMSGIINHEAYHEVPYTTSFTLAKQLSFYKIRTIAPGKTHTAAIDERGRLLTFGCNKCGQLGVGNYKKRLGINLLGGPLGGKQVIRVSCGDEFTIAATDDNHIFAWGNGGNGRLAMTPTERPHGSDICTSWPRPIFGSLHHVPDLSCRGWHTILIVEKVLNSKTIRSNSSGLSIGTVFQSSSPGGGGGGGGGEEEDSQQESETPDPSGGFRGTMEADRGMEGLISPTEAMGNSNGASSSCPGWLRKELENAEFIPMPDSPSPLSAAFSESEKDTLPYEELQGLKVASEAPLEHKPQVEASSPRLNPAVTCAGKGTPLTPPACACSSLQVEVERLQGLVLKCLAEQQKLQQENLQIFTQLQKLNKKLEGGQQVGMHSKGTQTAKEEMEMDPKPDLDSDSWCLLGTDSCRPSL

[3] = target: Multifunctional protein CAD (Homo sapiens) (UniProt P27708); test: Binding affinity to CAD in human NCI-H23 cells at 1 uM by mass spectrometry based pull down assay; type: cell-based
Chain of Multifunctional protein CAD (Homo sapiens) (P27708 whole entry): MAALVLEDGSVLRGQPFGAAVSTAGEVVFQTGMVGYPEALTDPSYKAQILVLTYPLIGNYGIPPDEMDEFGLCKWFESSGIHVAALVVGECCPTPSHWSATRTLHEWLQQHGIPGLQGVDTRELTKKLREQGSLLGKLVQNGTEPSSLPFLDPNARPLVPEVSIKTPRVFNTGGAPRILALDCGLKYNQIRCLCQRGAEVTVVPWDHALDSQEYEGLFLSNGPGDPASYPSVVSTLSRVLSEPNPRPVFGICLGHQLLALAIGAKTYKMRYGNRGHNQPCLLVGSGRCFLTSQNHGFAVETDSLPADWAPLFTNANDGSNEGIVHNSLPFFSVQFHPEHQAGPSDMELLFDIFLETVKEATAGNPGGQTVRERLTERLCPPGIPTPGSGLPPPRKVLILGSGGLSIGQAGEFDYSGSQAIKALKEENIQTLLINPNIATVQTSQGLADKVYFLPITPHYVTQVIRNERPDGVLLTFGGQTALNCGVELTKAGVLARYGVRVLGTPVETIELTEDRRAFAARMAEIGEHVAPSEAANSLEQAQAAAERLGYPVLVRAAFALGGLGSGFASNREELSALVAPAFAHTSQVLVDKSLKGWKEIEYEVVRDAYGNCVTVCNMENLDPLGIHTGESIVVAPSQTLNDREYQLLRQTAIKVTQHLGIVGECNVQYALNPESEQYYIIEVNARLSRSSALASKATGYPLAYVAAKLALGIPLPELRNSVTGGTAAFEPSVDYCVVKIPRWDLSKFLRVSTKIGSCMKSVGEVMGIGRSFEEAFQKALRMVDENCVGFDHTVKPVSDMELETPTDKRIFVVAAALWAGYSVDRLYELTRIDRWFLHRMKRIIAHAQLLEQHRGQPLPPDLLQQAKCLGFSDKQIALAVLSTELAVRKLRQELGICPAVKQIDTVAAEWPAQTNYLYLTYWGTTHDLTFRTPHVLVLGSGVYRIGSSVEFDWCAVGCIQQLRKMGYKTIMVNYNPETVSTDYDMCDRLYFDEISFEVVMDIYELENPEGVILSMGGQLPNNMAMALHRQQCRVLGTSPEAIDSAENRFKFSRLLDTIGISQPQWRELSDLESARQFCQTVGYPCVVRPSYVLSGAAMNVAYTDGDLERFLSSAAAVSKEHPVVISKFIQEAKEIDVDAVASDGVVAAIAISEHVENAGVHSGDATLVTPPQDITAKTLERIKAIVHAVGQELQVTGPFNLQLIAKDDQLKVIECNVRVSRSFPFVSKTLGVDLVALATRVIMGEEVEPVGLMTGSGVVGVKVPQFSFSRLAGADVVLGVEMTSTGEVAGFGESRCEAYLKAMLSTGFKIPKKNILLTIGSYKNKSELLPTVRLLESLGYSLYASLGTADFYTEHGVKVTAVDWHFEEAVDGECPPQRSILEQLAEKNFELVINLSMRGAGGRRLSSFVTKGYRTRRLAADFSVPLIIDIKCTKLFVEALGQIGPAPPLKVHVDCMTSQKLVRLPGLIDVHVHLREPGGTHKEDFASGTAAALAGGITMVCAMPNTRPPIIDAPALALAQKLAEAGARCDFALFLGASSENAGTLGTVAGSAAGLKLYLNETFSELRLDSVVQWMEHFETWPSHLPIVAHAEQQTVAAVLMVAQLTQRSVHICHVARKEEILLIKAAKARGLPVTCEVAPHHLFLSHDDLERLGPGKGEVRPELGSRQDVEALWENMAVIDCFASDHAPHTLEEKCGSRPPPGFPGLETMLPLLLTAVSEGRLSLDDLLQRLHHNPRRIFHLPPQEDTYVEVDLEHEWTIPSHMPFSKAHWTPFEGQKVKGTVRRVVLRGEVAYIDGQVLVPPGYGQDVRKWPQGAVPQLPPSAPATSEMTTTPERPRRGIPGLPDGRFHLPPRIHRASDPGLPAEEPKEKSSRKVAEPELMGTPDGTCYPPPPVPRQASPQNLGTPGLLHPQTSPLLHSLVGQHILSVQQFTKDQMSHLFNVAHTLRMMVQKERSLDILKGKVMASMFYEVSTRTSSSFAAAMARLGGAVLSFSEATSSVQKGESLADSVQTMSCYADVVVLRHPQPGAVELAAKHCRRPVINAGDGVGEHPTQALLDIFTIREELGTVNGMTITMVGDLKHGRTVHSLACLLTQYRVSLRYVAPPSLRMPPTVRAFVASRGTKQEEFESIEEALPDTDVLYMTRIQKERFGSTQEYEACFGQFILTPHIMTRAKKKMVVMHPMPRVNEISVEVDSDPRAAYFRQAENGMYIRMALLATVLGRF

[4] = target: Inosine-5'-monophosphate dehydrogenase 2 (Homo sapiens) (UniProt P12268); test: Binding affinity to IMPDH2 in human NCI-H358 cells at 1 uM by mass spectrometry based pull down assay; type: cell-based
Chain of Inosine-5'-monophosphate dehydrogenase 2 (Homo sapiens) (P12268 2-514 limits assumed): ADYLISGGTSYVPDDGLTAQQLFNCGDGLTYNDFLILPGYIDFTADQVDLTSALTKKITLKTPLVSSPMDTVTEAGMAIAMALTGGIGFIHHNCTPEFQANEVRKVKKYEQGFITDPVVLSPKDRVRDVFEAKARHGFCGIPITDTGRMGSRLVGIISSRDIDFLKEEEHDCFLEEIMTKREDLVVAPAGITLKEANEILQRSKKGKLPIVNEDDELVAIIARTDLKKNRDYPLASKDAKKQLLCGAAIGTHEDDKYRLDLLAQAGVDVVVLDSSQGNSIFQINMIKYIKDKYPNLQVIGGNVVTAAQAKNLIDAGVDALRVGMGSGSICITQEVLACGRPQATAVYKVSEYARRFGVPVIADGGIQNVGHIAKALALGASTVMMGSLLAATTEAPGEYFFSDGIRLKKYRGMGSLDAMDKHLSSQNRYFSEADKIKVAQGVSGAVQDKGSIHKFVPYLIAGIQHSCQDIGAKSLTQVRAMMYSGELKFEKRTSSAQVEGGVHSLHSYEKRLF

[5] = target: Tyrosine-protein kinase Fer (Homo sapiens) (UniProt P16591); test: Inhibition of FER in human SKCO1 cells at 1 uM after 4 hrs using biotin labeled TSVAVKTCKEDLPQELK probe by mass-spectrometric analysis relative to control; type: cell-based
Chain of Tyrosine-protein kinase Fer (Homo sapiens) (P16591 whole entry, looked up): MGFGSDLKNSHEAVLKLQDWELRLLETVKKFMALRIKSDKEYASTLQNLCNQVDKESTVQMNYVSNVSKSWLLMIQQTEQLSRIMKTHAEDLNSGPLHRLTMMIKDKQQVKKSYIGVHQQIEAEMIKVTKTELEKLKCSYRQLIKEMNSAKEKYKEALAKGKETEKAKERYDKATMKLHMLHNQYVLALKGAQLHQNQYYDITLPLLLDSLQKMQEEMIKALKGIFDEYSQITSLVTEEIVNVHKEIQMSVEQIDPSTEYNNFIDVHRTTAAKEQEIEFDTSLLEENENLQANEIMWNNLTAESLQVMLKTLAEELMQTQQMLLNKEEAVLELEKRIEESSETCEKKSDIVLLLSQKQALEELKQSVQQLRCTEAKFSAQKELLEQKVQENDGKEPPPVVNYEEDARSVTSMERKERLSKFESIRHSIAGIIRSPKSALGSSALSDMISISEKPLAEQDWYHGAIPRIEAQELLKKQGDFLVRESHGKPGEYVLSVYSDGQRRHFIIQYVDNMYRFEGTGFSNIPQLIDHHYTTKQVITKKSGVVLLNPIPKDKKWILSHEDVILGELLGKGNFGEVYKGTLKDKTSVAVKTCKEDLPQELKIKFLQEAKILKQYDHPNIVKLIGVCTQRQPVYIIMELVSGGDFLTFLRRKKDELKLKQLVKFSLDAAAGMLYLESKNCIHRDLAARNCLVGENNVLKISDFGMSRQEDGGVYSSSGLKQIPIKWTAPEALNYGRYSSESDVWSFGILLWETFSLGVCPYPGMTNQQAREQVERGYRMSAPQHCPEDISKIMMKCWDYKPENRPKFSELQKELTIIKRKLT

[6] = target: T2, Mitogen-activated protein kinase kinase kinase 7 (Homo sapiens) (UniProt O43318); test: Inhibition of TAK1 in RA patient-derived synovial fibroblasts assessed as inhibition of IL-1alpha-induced cytokine secretion at 3 uM preincubated for 3 hrs followed by IL-1alpha stimulation measured after 18 hrs by sandwich immunoassay
T2 sequence (whole entry): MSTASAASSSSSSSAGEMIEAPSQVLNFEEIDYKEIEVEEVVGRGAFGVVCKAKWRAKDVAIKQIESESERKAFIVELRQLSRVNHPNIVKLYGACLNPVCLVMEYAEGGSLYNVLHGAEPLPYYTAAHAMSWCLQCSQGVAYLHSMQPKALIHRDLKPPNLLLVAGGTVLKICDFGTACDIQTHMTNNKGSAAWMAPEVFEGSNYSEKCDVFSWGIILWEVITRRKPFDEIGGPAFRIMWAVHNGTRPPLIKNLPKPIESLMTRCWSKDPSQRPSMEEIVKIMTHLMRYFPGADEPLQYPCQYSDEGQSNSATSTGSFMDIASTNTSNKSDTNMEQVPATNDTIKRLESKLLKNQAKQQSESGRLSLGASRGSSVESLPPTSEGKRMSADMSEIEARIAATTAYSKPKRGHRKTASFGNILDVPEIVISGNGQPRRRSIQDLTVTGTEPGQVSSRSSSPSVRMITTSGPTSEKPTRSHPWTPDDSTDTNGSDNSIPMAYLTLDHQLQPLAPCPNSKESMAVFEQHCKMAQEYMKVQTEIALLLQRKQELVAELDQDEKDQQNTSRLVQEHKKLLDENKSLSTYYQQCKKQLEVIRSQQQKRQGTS
Summary of the method: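 Primary RA synovial fibroblasts (donor RA2159) seeded 1000 cells/well and grown ~24 h at 37 °C, 5% CO2. Starved overnight in basal medium, then ~4 h in basal medium with 0.1% BSA. Two adjacent wells pooled per replicate, in biological duplicate. Supernatants diluted 1:3 and run on Luminex 27-plex/21-plex sandwich immunoassays for 48 analytes, with spiked-ligand and mock-supernatant background controls.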

- Activity [1]: Active
- Activity [3]: Active
- Activity [4]: Active
Compound: C=CC(=O)Nc1ccccc1Nc1nc(Nc2ccc(N3CCN(CCOCCOCCOCCNC(=O)CCCC[C@@H]4SC[C@@H]5NC(=O)N[C@@H]54)CC3)cc2)ncc1Cl
- Activity [2]: Active

Compound: C=CC(=O)Nc1ccccc1Nc1nc(Nc2ccc(N3CCN(C)CC3)cc2)ncc1Cl
- inhibition [5]: -0.2%

Compound: C=CC(=O)Nc1ccccc1Oc1nc(Nc2cnn(CCOC)c2)ncc1Cl
- inhibition [6]: Active
